Source: ChEMBL document CHEMBL4385606, “3,5,7-Substituted Pyrazolo[4,3- d]pyrimidine Inhibitors of Cyclin-Dependent Kinases and Their Evaluation in Lymphoma Models” (J Med Chem, 2019)
Active and inactive are the calls of the source. The calls are words filed in the database; no cut-off is given here.

Columns and labels:
[1] = tested on: Mus musculus; test: Ex vivo antitumor activity against human UPF1H cells xenografted NSG mouse assessed as increase in cleaved caspase 7 expression at 5 to 10 mg/kg, iv measured after 24 hrs by immunoblotting analysis; type: functional, organism-based
Summary of the method: (§1)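 Female NSG mice, 8-12 weeks old, implanted s.c. with lymphoma cells. Once tumors were palpable, mice received a single tail-vein i.v. dose (5 or 10 mg/kg) of compound dissolved in PBS. Mice were euthanized 24 h later. Tumors were excised, filtered through 45 µm nylon mesh and lysed, then proteins were analysed by immunoblotting.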

[2] = Antiproliferative activity against human OCI-Ly2 cells measured after 72 hrs by calcein AM dye-based fluorescence assay; type: functional
Summary of the method: (§2)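 Cells exposed in triplicate to six concentrations for 72 h; calcein AM added for 1 h, live-cell fluorescence read at 485/538 nm (ex/em). GI50 taken from dose-response curves.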

[3] = tested on: G-361; test: Antiproliferative activity against human G361 cells assessed as growth inhibition measured after 72 hrs by calcein AM dye-based fluorescence assay; type: functional, cell-based; conditions: G-361, 72 h; summary of the method: as §2
[4] = biological target: Cyclin-dependent kinase 7 (Homo sapiens) (UniProt P50613); test: Inhibition of CDK7 in human Mino cells assessed as decrease in phosphorylation of RNA polymerase 2 C-terminal domain at Ser 2 residue at 12.5 nM by immunoblotting analysis; type: cell-based; conditions: TDE = time-dependent effect
Summary of the method: (§3)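 MINO lymphoma cells were treated at 12.5 nM, with time points over 24 h. Lysates were separated by SDS-PAGE and blotted to nitrocellulose. Phospho-RNA polymerase II CTD (Ser2, Ser5) and phospho-Rb (Ser608, Ser780) were probed with primary antibodies overnight and peroxidase-conjugated secondaries. Detection was by chemiluminescence on a CCD camera.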

[5] = biological target: Cyclin-dependent kinase 9 (Homo sapiens) (UniProt P50750); test: Inhibition of CDK9 in human Mino cells assessed as decrease in phosphorylation of RNA polymerase 2 C-terminal domain at Ser 2 residue at 12.5 nM by immunoblotting analysis; type: cell-based; conditions: TDE = time-dependent effect
Summary of the method: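 MINO lymphoma cells exposed to 12.5 nM for up to 24 h (time course). Lysates separated by SDS-PAGE, transferred to nitrocellulose, probed overnight with specific primary antibodies diluted in PBS with 5% milk and 0.1% Tween 20, then peroxidase-conjugated secondaries; chemiluminescence imaged with a CCD camera.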

[6] = tested on: Homo sapiens; test: Antitumor activity against human Mino cells xenografted in NSG mouse assessed as inhibition of tumor growth at 10 mg/kg, iv administered daily measured every day during compound dosing by caliper method; type: functional, organism-based
Summary of the method: (§4)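 Female NSG mice, 8-12 weeks old, given cells s.c.; once all had palpable tumors, daily i.v. tail-vein dosing at 10 mg/kg in PBS. Two perpendicular tumor diameters measured daily by caliper. Study ended when any mouse's tumor reached ≥2 cm. Groups: MINO n=10, MAVER-1 n=12, Hbl-2 n=8, VFN-M1 PDX n=10.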

[7] = biological target: CDK9/cyclin T1 (Homo sapiens, UniProt P50750); test: Inhibition of recombinant human N-terminal GST-His6-fused CDK9 (M1 to F372 residues)/N-terminal His6-tagged cyclin T1 (M1 to K726 residues) expressed in baculovirus infected Sf9 insect cells using (YSPTSPS)2KK as substrate measured in presence of [gamma-33P]ATP
[8] = tested on: Mus musculus; test: Ex vivo antitumor activity against human Mino cells xenografted NSG mouse decrease in phosphorylation of RNA polymerase 2 C-terminal domain at Ser 2 residue at 5 to 10 mg/kg, iv measured after 24 hrs by immunoblotting analysis; type: functional, organism-based; summary of the method: as §1
[9] = biological target: Cyclin-dependent kinase 7 (Homo sapiens) (UniProt P50613); test: Inhibition of CDK7 in human Mino cells assessed as decrease in phosphorylation of Rb at Ser 780 residue at 12.5 nM by immunoblotting analysis; type: cell-based; conditions: TDE = time-dependent effect; summary of the method: as §3
[10] = tested on: K562; test: Antiproliferative activity against human K562 cells assessed as growth inhibition measured after 72 hrs by calcein AM dye-based fluorescence assay; type: functional, cell-based; conditions: K562, 72 h; summary of the method: as §2
[11] = tested on: Homo sapiens; test: Antitumor activity against patient-derived VFN-M1 cells xenografted in NSG mouse assessed as inhibition of tumor growth at 10 mg/kg, iv administered daily measured every day during compound dosing by caliper method; type: functional, organism-based; summary of the method: as §4
[12] = Antiproliferative activity against human UPF1H cells assessed as growth inhibition measured after 72 hrs by calcein AM dye-based fluorescence assay; type: functional, cell-based; summary of the method: as §2
[13] = species: Homo sapiens; test: Induction of apoptosis in human Mino cells assessed as effect on BCL-2 protein expression at 1.5 to 12.5 nM after 24 hrs by immunoblotting analysis; type: functional, cell-based
Summary of the method: (§5)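 Lymphoma cell lines were cultured as the providers instruct and exposed to compound at several doses or for several times. Lysates were run on SDS-PAGE and blotted to nitrocellulose. Blots were blocked, incubated overnight with primary antibodies diluted in PBS with 5% milk and 0.1% Tween 20, then with peroxidase-conjugated secondaries, and detected by chemiluminescence on a CCD camera.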

[14] = tested on: Mus musculus; test: Ex vivo antitumor activity against Maver1 xenografted NSG mouse assessed as increase in cleaved caspase7 expression t 10 mg/kg, iv measured after 24 hrs by immunoblotting analysis; type: functional, organism-based
Summary of the method: (§6)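 NSG mice bearing palpable s.c. tumors received a single i.v. dose (5 or 10 mg/kg) and were euthanized after 24 h. Excised tumors were filtered through 45 µm nylon mesh, lysed and run on SDS-PAGE, transferred to nitrocellulose, probed overnight with primary antibodies in PBS with 5% milk and 0.1% Tween 20, then peroxidase secondaries, with chemiluminescent detection.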

[15] = tested on: MCF7; test: Antiproliferative activity against human MCF7 cells assessed as growth inhibition measured after 72 hrs by calcein AM dye-based fluorescence assay; type: functional, cell-based; conditions: MCF7, 72 h; summary of the method: as §2
[16] = tested on: Mus musculus; test: Ex vivo antitumor activity against patient derived VFN-M1 cells xenografted NSG mouse assessed as down regulation of MCL1 expression at 10 mg/kg, iv measured after 24 hrs by immunoblotting analysis
[17] = biological target: Casein kinase I isoform delta (Homo sapiens, UniProt P48730); test: Inhibition of CK1delta (unknown origin)
[18] = tested on: Mus musculus; test: Ex vivo antitumor activity against human UPF1H cells xenografted NSG mouse decrease in phosphorylation of RNA polymerase 2 C-terminal domain at Ser 5 residue at 5 to 10 mg/kg, iv measured after 24 hrs by immunoblotting analysis; type: functional, organism-based; summary of the method: as §1
[19] = tested on: Mus musculus; test: Ex vivo antitumor activity against human UPF1H cells xenografted NSG mouse assessed as effect on BCL2 expression at 5 to 10 mg/kg, iv measured after 24 hrs by immunoblotting analysis; type: functional, organism-based; summary of the method: as §1
[20] = Antiproliferative activity against human Mino cells assessed as growth inhibition measured after 72 hrs by calcein AM dye-based fluorescence assay; type: functional, cell-based; summary of the method: as §2
[21] = tested on: Mus musculus; test: Ex vivo antitumor activity against human Mino cells xenografted NSG mouse assessed as down regulation of XIAP expression at 5 to 10 mg/kg, iv measured after 24 hrs by immunoblotting analysis; type: functional, organism-based; summary of the method: as §6
[22] = tested on: Z-138; test: Antiproliferative activity against human Z138 cells assessed as growth inhibition measured after 72 hrs by calcein AM dye-based fluorescence assay; type: functional, cell-based; conditions: Z-138, 72 h; summary of the method: as §2
[23] = species: Homo sapiens; test: Induction of apoptosis in human UPF1H cells assessed as reduction in MCL1 expression at 12.5 to 100 nM after 24 hrs by immunoblot analysis; type: functional, cell-based; summary of the method: as §5

Chain of Cyclin-dependent kinase 7 (Homo sapiens) (P50613 whole entry, the tested form may be a part): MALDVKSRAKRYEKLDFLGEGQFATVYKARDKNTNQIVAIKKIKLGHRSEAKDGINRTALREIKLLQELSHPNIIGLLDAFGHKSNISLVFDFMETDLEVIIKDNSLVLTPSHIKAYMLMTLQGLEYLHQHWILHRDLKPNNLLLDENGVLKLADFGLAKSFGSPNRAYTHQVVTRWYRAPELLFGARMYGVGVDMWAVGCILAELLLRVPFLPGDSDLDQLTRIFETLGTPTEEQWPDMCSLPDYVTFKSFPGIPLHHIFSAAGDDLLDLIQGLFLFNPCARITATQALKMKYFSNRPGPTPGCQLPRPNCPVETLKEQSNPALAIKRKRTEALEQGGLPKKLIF
Chain of Casein kinase I isoform delta (P48730 whole entry, the tested form may be a part, canonical isoform): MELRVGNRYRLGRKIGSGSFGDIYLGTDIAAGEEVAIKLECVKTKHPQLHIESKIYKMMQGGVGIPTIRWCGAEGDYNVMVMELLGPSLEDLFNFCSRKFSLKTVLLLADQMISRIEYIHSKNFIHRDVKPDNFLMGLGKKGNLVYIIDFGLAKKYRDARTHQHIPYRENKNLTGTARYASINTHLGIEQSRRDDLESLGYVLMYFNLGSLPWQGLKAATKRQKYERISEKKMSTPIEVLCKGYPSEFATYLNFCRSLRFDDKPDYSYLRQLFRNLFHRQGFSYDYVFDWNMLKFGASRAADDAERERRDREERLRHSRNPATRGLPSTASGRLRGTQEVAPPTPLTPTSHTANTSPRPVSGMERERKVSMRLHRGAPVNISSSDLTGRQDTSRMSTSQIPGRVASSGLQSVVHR
Chain of CDK9/cyclin T1 (O60563 whole entry, the tested form may be a part): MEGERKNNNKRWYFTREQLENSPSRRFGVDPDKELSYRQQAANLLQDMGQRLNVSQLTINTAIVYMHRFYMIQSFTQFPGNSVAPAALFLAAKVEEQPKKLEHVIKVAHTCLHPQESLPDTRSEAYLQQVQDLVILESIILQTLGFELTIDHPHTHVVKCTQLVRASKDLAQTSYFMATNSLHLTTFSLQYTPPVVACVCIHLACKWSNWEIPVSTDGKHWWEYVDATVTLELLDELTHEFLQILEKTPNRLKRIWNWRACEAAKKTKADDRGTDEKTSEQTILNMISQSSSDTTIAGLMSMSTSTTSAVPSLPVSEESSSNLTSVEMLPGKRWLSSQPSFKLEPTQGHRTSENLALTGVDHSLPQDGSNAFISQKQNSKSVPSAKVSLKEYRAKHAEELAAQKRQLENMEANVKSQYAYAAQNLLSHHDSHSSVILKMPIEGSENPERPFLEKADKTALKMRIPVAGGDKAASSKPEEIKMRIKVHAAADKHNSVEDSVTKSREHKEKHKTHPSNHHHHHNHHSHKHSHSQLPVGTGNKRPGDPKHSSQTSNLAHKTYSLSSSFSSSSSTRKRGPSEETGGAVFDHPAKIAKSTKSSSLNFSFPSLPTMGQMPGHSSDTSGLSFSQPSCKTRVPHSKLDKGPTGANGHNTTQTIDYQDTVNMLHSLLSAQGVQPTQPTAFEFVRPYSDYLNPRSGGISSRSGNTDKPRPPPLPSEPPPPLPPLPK
Chain of CDK9/cyclin T1 (P50750 whole entry, the tested form may be a part): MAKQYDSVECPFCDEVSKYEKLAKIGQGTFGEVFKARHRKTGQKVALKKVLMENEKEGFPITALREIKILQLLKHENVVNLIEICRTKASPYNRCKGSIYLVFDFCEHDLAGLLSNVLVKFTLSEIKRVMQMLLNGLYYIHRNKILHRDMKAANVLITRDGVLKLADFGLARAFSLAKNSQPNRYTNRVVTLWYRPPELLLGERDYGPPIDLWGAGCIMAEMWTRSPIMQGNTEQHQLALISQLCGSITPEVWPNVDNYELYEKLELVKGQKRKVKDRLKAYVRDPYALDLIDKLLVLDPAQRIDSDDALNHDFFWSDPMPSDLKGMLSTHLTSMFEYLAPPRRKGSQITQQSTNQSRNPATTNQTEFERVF
Chain of Cyclin-dependent kinase 9 (Homo sapiens) (P50750 whole entry, the tested form may be a part): as above

For `CC(C)c1n[nH]c2c(NCc3ccc(-c4ccccn4)cc3)nc(SCCN)nc12`, the Activity [1] was “Active”, the GI50 [2] was 28 nM and the GI50 [3] was 36 nM. The IC50 [3] was 36 nM, the inhibition [4] was “Tde” and the inhibition [5] was “Tde”. For the same compound, the TGI [6] was “Active”, the IC50 [7] was 25 nM and the Activity [8] was “Active”. For the same compound, the inhibition [9] was “Tde”, the GI50 [10] was 36 nM and the IC50 [10] was 36 nM. For the same compound, the TGI [11] was “Active”, the GI50 [12] was 25 nM and the IC50 [12] was 25 nM. For the same compound, the Activity [13] was “inactive”, the Activity [14] was “Active” and the GI50 [15] was 21.6 nM. The IC50 [15] was 16 nM, the Activity [16] was “Active” and the IC50 [17] was 45 nM. The Activity [18] was “Active”, the Activity [19] was “inactive” and the GI50 [20] was 16 nM. For the same compound, the IC50 [20] was 16 nM, the Activity [21] was “Active” and the GI50 [22] was 13 nM. For the same compound, the IC50 [22] was 13 nM and the Activity [23] was “Active”.
